DAT uptake mod: changed hDAT dopamine uptake under cocaine IC80, either direction, primary screen, cocaine antagonist project, cell-based, LLC-PK1 hDAT, [14C]-dopamine uptake, MLSMR | Sodium-dependent dopamine transporter (Homo sapiens), Q01959 | 110,000 tested, 1.3% active | B-score at 10 µM | LLC-PK1 hDAT cells, [14C]-dopamine uptake with cocaine IC80; actives deviate in either direction | AID 449768, 2010;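 active means Z score or B-score, a plate-position-corrected score, falls beyond the plate's 99.7% confidence bounds, in either direction; inactive means both scores lie inside the 99.7% bounds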
HEK293 NFkB inh: inhibitors of PMA/ionomycin-induced NF-kB reporter, primary screen, antigen receptor NF-kB inhibitor project, cell-based, HEK-293 luciferase reporter, luminescence | HEK-293 NF-kB luciferase reporter | inhibition, % at 3 µM | 62,000 tested, 0.21% active;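 active means inhibition above the mean of all tested compounds plus 3 SD, cut at about 40% in these data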
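Timing: 1 h pretreatment, 16 h stimulation, 37 °C; system: HEK-293 cells with stable firefly luciferase reporter driven by four HIV NF-kB elements; doses: 3 µM once, 0.30% DMSO; measured by: luciferase luminescence; control set: DMSO and 10 µM reference inhibitor; repeats: single test; reagent: PMA plus ionomycin mix as NF-kB-activating stimulus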
Ec RNAP inh: E. coli RNAP inhibitors, biochemical; 62,000 tested, 0.2% active; inhibition, %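 (tested at 10 µM)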; DNA-directed RNA polymerase subunit beta (Escherichia coli (strain K12)), P0A8V2; E. coli RNA polymerase, fluorescence transcription assay; in the data active means inhibition above about 20%
Target sequence (P0A8V2 whole entry, looked up): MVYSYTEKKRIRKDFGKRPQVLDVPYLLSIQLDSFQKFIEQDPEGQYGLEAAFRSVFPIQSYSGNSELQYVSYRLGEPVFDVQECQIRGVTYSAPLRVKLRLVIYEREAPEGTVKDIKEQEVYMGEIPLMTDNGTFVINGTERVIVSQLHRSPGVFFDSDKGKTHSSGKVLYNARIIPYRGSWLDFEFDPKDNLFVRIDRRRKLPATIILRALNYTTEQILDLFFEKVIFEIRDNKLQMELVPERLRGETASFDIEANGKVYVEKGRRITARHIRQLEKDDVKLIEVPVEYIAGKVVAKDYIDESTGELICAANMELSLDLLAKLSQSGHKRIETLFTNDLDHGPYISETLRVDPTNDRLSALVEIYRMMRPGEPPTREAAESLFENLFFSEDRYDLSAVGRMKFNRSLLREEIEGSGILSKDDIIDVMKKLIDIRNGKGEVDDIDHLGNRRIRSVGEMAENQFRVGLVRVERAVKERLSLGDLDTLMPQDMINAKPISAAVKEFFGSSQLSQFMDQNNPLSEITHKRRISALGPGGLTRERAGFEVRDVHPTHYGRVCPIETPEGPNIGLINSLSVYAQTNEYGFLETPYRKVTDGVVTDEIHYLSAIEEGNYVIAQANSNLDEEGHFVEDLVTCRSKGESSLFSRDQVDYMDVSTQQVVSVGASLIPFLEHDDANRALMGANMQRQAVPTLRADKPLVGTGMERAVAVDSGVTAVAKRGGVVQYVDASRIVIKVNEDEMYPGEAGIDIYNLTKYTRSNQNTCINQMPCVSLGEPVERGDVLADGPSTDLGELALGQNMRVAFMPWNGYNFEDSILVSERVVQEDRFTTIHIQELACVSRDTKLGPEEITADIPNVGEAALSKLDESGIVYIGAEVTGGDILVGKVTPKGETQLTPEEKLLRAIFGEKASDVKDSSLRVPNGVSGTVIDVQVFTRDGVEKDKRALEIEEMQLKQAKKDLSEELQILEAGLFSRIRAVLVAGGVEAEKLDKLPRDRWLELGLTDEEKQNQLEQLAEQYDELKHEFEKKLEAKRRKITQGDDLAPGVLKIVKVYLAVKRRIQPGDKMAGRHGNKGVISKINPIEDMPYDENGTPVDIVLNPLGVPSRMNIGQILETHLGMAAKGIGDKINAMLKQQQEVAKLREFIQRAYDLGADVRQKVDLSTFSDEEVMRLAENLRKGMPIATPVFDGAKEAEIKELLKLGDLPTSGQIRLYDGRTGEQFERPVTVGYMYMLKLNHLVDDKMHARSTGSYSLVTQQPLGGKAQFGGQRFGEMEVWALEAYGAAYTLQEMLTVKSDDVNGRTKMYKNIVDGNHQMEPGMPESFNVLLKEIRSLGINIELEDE
D1 mod: D1 CRE-luciferase signal change, two-sided – cell-based, HEK293 D1, dopamine EC30, D1 allosteric modulator project, primary screen; D(1A) dopamine receptor (Homo sapiens), P21728; B-score at 10 µM; dopamine EC30 potentiation; actives deviate in either direction; 58,000 tested, 5.9% active;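 active means luminescence count or its row- and column-corrected plate score outside the 99.7% band of the plate's sample wells, on either side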
AP complement: alternative complement pathway inhibitors, primary screen, biochemical, ELISA, human serum, orthogonally pooled compounds; LPS-coated ELISA, C3 deposition; tested in compound mixtures; AID 1235, 2008; 62,000 tested, 0.08% active; inhibition, % at 5 µM;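 active means inhibition above 30% in each of the two pooled mixtures holding the compound, so the lower value exceeds 30%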
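Test system – human serum alternative complement pathway, C3 deposition on LPS-coated wells · Buffer or medium – diluted human serum in Mg2+-EGTA GVB++ · Compound dosing – 5 µM each compound, pools of ten, 50 µM per pool · Schedule – 1 h serum-compound exposure at 37 °C · Measured by – Anti-C3 ELISA, OD 450 nm · Read-out basis – percent inhibition of C3 deposition onto LPS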
Hits are given with their value. The full list was thinned out, with hits kept by preference.

For Cc1cc2c(C)cc(=O)oc2c2c1NCCC2 the results were DAT uptake mod inactive, HEK293 NFkB inh inactive, Ec RNAP inh inactive, D1 mod inactive and AP complement inactive.
`Cc1ccc(NC(=O)NCCCc2ccccc2)cc1` gave DAT uptake mod inactive.
Screening COc1cccc(C(=O)Nc2ccc3nc(N4CCN(c5ncccn5)CC4)cc(C)c3c2)c1OC returned DAT uptake mod -6.9, HEK293 NFkB inh inactive, Ec RNAP inh inactive, D1 mod inactive and AP complement inactive.
`O=C(Nc1ccc(Cl)c(Cl)c1)N1CCSC1c1ccco1` (stereo unspecified) gave DAT uptake mod -2.07, HEK293 NFkB inh inactive, Ec RNAP inh inactive, D1 mod inactive and AP complement inactive.
`Cc1cc(Cl)cc2c1NC(=O)[C@]21[C@@H]2C(=O)N(Cc3ccccc3)C(=O)[C@@H]2[C@@H]2CCCN21` gave DAT uptake mod 3.65, HEK293 NFkB inh inactive, Ec RNAP inh 33.2, D1 mod inactive and AP complement inactive.
`COc1ccc(C2/C=C\CN(C(=O)c3ccccc3)[C@H](Cc3ccccc3)C(=O)N2Cc2ccc(F)cc2)cc1` (stereo partly specified) gave DAT uptake mod inactive.
`C(=N\N1CCN(Cc2cccc3ccccc23)CC1)/c1cccnc1` gave DAT uptake mod inactive.
For OC(CNCC(c1ccco1)N1CCCCC1)c1ccccc1 (stereo unspecified) the results were DAT uptake mod inactive, HEK293 NFkB inh inactive, Ec RNAP inh inactive, D1 mod inactive and AP complement inactive.
For CCCCn1c(SCC(=O)Nc2nnc(C)s2)nc2c1c(=O)n(C)c(=O)n2C the results were DAT uptake mod inactive, HEK293 NFkB inh inactive, Ec RNAP inh 31.3, D1 mod inactive and AP complement inactive.
Screening O=C(c1cccn2c(=O)c3ccccc3nc12)N1CCN(Cc2ccc3c(c2)OCO3)CC1 returned DAT uptake mod 3.16, HEK293 NFkB inh inactive, Ec RNAP inh inactive, D1 mod inactive and AP complement inactive.
C=CCOC(=O)C1=C[C@@H](c2coc3ccccc3c2=O)C[C@@H](OCCCCO)O1 was read as DAT uptake mod 2.82.
COc1ccc(-c2csc(NC(=O)CC(C)C)n2)cc1 was read as DAT uptake mod inactive.
`Cc1sc2nc(SCC(=O)N(C)C)[nH]c(=O)c2c1C` gave DAT uptake mod inactive, HEK293 NFkB inh inactive, Ec RNAP inh inactive, D1 mod inactive and AP complement inactive.
COc1cc(OC)cc(-c2cc3nc4c(c(N5CCN(c6ncccn6)CC5)n3n2)CCCC4)c1 was read as DAT uptake mod inactive, HEK293 NFkB inh inactive, Ec RNAP inh inactive and AP complement inactive.
`COC(=O)C1=C(C)NC(=O)NC1c1ccc(OCC(=O)N2CCCCC2)cc1` (stereo unspecified) gave DAT uptake mod inactive, HEK293 NFkB inh inactive, Ec RNAP inh inactive, D1 mod inactive and AP complement inactive.
Screening CCOc1ccc(-n2cc(C(=O)NCc3ccco3)c3cc(OC)c(OC)cc3c2=O)cc1 returned DAT uptake mod inactive, HEK293 NFkB inh inactive, Ec RNAP inh inactive, D1 mod inactive and AP complement inactive.
`CCO/N=C(\C)c1c(O)c(CC)c(-c2ccccc2)n(-c2ccccc2)c1=O` gave DAT uptake mod 2.74.
For COc1cc(OC)cc(-c2cc3nc4c(c(N5CCN(c6cnccn6)CC5)n3n2)CCCC4)c1 the results were HEK293 NFkB inh inactive, Ec RNAP inh inactive, D1 mod -3.35 and AP complement inactive.
Screening CC(=O)Nc1ccc(S(=O)(=O)c2ccc(N)cc2)cc1N returned DAT uptake mod inactive, HEK293 NFkB inh inactive, Ec RNAP inh inactive, D1 mod inactive and AP complement inactive.
`Cc1ccc(OC(=O)C(F)(F)F)c2c1NCCC2` gave DAT uptake mod inactive, HEK293 NFkB inh inactive, Ec RNAP inh inactive, D1 mod inactive and AP complement 35.
For CCC(C(=O)NC1CCCCC1)n1c(SCc2cccc(F)c2)nc2ccncc21 (stereo unspecified) the results were DAT uptake mod 2.79.
`CCOC(=O)CN(C(=O)CSc1nnc(Cc2ccccc2)n1-c1ccc(C)cc1)c1ccccc1` gave DAT uptake mod 2.7.
`CC(C)OC(=O)[C@H]1[C@H](c2ccc(Cl)cc2)[C@@](C#N)(C(N)=O)[C@@H]2C=CC(C(N)=O)=CN21` gave DAT uptake mod inactive, Ec RNAP inh inactive and AP complement inactive.

High-throughput results from PubChem BioAssay.
